“And” between values parts separate entries of the source, which are not always exact repeats. Identical values can stand only once. Marks after values point to notes of the source that are not given here.
Legend:
[1] = ref Burkhard and Kuehl, 1986; cited from earlier work
[2] = system: zebrafish; assay: Survival of embryos after TCDD exposure; format: in vivo, zebrafish (Danio rerio); settings: TCDD-exposed groups at 72 hpf; control (DMSO) 96.4%, p = 0.49
[3] = TCDD body burden and elimination in embryos, GC-HRMS; format: in vivo, zebrafish (Danio rerio); settings: for body burden relative to the 50 ppt dose: 24 hpf; for Concentration of TCDD detected per embryo (body burden): 1 h at 4 hpf, mean; for half-life: zebrafish, whole embryo (pooled embryos), other: waterborne exposure
Procedure, shortened: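 AB zebrafish embryos, screened at 3 hpf, exposed at 4 hpf (20 per 2 mL egg water) for 1 h to 50 ppt, 1 ppb or 10 ppb test compound (DMSO stock diluted 1:1000) or paired DMSO, then raised in fresh egg water at 28.5 °C. Dechorionated at 24 hpf. Pooled embryos (7 at 1 and 10 ppb) snap-frozen at 24, 48 and 72 hpf.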

[4] = system: zebrafish metabolome; assay: Non-targeted LC-HRMS metabolomics of TCDD-exposed embryos; format: in vivo, zebrafish (Danio rerio); settings: TCDD exposed vs DMSO
Procedure, shortened: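 Embryos given a 1-h exposure at 4 hpf to 50 ppt or 10 ppb test compound, or matched DMSO, pooled (40 and 7 embryos respectively) at 24, 48 and 72 hpf. LC-HRMS used HILIC (25 °C) and C18 (60 °C) columns with 2 mM ammonium acetate/acetonitrile gradients, in negative and positive ion modes.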

Clc1cc2c(cc1Cl)Oc1cc(Cl)c(Cl)cc1O2 [TCDD, 2,3,7,8-tetrachlorodibenzo-p-dioxin]
Kow [1]: 7.02
average survival rate [2]: 96.3%
body burden relative to the 50 ppt dose ([3]; 1 ppb exposure vs 50 ppt exposure): approximately 3 times
Concentration of TCDD detected per embryo (body burden) ([3]; 1 ppb waterborne exposure, 48 HPF): 12.7 pg/embryo
Concentration of TCDD detected per embryo (body burden) ([3]; 1 ppb waterborne exposure, 72 HPF): 4.30* pg/embryo
body burden relative to the 50 ppt dose ([3]; 10 ppb exposure vs 50 ppt exposure): approximately 4.45 times
Concentration of TCDD detected per embryo (body burden) ([3]; 10 ppb waterborne exposure, 24 HPF): 26.6 ± 1.2 pg/embryo and 38.0 ± 4.34 pg/embryo and 38.0* pg/embryo
Concentration of TCDD detected per embryo (body burden) ([3]; 10 ppb waterborne exposure, 48 HPF): 14.7 pg/embryo
Concentration of TCDD detected per embryo (body burden) ([3]; 10 ppb waterborne exposure, 72 HPF): 9.78* pg/embryo
Concentration of TCDD detected per embryo (body burden) ([3]; 50 ppt waterborne exposure, 48 HPF): 5.27 pg/embryo
Concentration of TCDD detected per embryo (body burden) ([3]; 50 ppt waterborne exposure, 72 HPF): 0.407 pg/embryo
half-life ([3]; 1 ppb): 32.7 h
half-life ([3]; 10 ppb): 10.7 h
upregulation of 3a, 7a-Dihydroxy-5b-cholestane ([4]; bile acid biosynthesis pathway): 1.01 fold
decrease of the dihydrotestosterone peak ([4]; every 24 h): 6.02 fold
downregulation of androsterone ([4]; every 24 h): 0.363 fold
upregulation of pregnenolone ([4]; every 24 h): 0.529 fold
downregulation of L-Glutamic acid (glutamate) ([4]; over time): 0.30 fold
downregulation of dopamine ([4]; over time): 0.66 fold
downregulation of gamma-aminobutyric acid (GABA) ([4]; over time): 0.32 fold

Source: article PMC9835613 (Chemosphere, 2022)
